From PubChem BioAssay
TRPC4 potent: TRPC4 (mouse) allosteric potentiation; Q9QUQ5; HEK293 TRPC4beta/mu-opioid, DAMGO EC20, Fluo-4 Ca2+ flux; hits give high values; B-score at 10 µM; actives 0.42% (n = 310,000); AID 2227;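 active = B-score of calcium response area above 5 SD of library B-scores, with initial fluorescence ratio within 5 SD of library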;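 note: B-score of integrated fluorescence ratio over time as area under calcium response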
Target sequence (Q9QUQ5 whole entry, looked up): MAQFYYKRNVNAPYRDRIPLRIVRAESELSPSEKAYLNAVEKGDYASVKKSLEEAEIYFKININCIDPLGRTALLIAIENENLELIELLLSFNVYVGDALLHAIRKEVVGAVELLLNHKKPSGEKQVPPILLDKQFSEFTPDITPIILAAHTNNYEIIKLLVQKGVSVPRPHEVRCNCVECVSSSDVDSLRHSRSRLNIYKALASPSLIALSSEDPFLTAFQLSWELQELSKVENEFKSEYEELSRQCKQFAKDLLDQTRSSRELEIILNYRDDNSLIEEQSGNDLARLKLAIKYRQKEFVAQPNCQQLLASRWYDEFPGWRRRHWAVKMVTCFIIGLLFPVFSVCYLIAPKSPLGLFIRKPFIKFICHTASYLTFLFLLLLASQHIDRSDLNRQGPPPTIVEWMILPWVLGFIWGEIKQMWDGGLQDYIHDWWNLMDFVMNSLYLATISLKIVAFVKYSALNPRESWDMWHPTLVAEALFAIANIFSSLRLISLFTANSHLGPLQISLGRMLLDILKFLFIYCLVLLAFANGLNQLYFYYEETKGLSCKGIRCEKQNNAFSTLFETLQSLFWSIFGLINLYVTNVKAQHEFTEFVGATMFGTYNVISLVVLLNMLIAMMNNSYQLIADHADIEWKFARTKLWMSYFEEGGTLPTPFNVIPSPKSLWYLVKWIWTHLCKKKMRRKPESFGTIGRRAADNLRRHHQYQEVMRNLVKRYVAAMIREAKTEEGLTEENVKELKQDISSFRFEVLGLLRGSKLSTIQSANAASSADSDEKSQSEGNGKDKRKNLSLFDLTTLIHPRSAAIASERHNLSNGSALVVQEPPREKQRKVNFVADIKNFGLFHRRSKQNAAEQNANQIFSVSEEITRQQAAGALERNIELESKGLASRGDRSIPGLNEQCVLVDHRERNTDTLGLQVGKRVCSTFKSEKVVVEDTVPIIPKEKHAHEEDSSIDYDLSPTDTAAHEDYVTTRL
TRPC4 block: TRPC4 (mouse) channel inhibition; Q9QUQ5; HEK293 TRPC4beta/mu-opioid, DAMGO-evoked Fluo4 calcium flux; hits give low values; B-score at 10 µM; actives 0.39% (n = 300,000); AID 2247;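 active = B-score over 3 SD under the library average, no early fluorescence shift, positive overall ratio signal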
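Assay system: HEK293 cells with stable TRPC4beta plus mu-opioid receptor expression. Dosing: single dose. Measured by: Fluo4 Ca2+ flux fluorescence. Also added: DAMGO in two steps, submaximal then maximal. Read-out: B score from integrated Fluo4 fluorescence ratio.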
Kir21 inh: inhibitors of mouse Kir2.1 inward-rectifier potassium channel; P35561; HEK293-Kir2.1, FluxOR thallium flux fluorescence; hits give low values; B-score at 10 µM; actives 0.85% (n = 310,000); AID 1672;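 active = fluorescence ratio B-score at or below minus 3 SD of library scores, with starting-brightness B-score within 2 SD, cut at about -4.2 in these data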;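 note: channel flux triggered by added potassium and thallium sulfate stimulus; B-score of peak minus minimum fluorescence over baseline after thallium stimulus; more negative B-score means stronger Kir2.1 block with less thallium influx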
TRPC6 activator: mouse TRPC6 channel activation; B-score at 10 µM; actives 0.13% (n = 310,000); HEK293-TRPC6 membrane potential dye fluorescence; hits give high values; AID 2550;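 active = B-score of the integrated fluorescence ratio above library mean plus 3 SD, and starting fluorescence ratio within library mean plus 5 SD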;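 note: higher score means more depolarization so channel activation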
TRPC4 agonist: activators of mouse TRPC4 channel. HEK293 TRPC4beta/mu-opioid, Fluo4 calcium fluorescence; hits give high values. B-score at 10 µM. actives 0.49% (n = 310,000). Q9QUQ5. AID 2237;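 active = B-score above 5 SD of library B-scores, and initial fluorescence ratio not above library mean plus 5 SD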;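 note: positive B-score marks a calcium rise read as TRPC4 activation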
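Assay system: HEK293 stable line with TRPC4beta plus mu-opioid receptor. Times: dye 45 min RT, read 110 s. Measured by: kinetic Fluo4 calcium fluorescence. Measure: B score of integrated ratio. Controls: assay buffer as low control, maximal DAMGO as high control.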
TRPC6 inhibitor: inhibitors of mouse TRPC6 channel; Q61143; HEK293-TRPC6, membrane potential dye, ACh-evoked depolarization; hits give low values; B-score at 10 µM; actives 1.1% (n = 310,000); AID 2553;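 active = B-score under library mean minus 3 SD, initial fluorescence not abnormally high, positive integrated signal ratio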;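 note: B-score derived from integrated fluorescence ratio over the kinetic read; more negative B-score means stronger inhibition of depolarization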
* = called active by the depositor; i = inactive. Hits are enriched below; roughly 2.9% of the tested compounds scored in any of these assays.

SMILES	TRPC4 potent	TRPC4 block	Kir21 inh	TRPC6 activator	TRPC4 agonist	TRPC6 inhibitor
Cc1nn(C)cc1/C=C1/CC2C3CC=C4CC(O)CCC4(C)C3CCC2(C)C1=O (stereo unspecified)	10*	i	0.78	i	i	i
COc1ccc(-n2c(O)c(C=NCc3ccc4c(c3)OCO4)c(=O)[nH]c2=O)cc1	i	i	-0.62	i	i	i
O=[N+]([O-])c1ccc(N2CCNCC2)c2ncccc12	24*	i	0.06	i	69*	-5.55*
CC1CN(c2ccc([N+](=O)[O-])cc2Cl)CCN1 (stereo unspecified)	66*	i	0.06	i	63*	i
CCCN1CCCC(C(=O)c2cc(C)c(OC)c(C)c2)C1 (stereo unspecified)	i	i	-1.56	i	i	i
CC(C)(C)c1cc([N+](=O)[O-])cc(C(C)(C)C)c1O	i	i	-1.31	i	i	i
O=C1COc2ccc(C(=O)COC(=O)Cc3ccccc3)cc2N1	i	i	-0.92	i	i	i
O=C1CN=C(c2ccccc2)c2cc(Br)ccc2N1	i	i	-0.4	i	i	i
c1ccc2nc(OCCN3CC3)ccc2c1	18*	i	-0.72	i	i	i
Cc1ccc(-n2c(C)nc3cc(Cl)ccc3c2=O)nc1	i	i	0.73	i	i	i
CC(C)Cc1nnc(NC(=O)CCC(=O)N2CCC3(CC2)OCCO3)s1	i	i	-0.67	i	i	i
CC(NCc1ccc(Cl)c(Cl)c1)C(O)c1ccccc1 (stereo unspecified)	i	i	-4.6*	i	i	i
Cc1cc(C)[n+](C2C3CC4CC(C3)CC2C4)o1 (stereo unspecified)	i	i	-0.16	i	i	i
COc1ccccc1NC(=O)c1cn(CCC#N)nc1-c1cccc(Cl)c1	i	i	-0.84	i	i	i
O=S(=O)(c1ccc(Cl)cc1)N1CCCCC1c1cccnc1 (stereo unspecified)	i	i	-8.96*	i	i	i
CNc1cc(N2CCNCC2)ccc1[N+](=O)[O-]	13*	i	0.51	i	i	i
Cc1ccc(-c2nc3ccccc3c(=O)n2-c2cc(C)ccn2)cc1	i	i	-0.09	i	i	i
O=C1C2CCCN2C(c2ccncc2)N1c1ccc(Cl)c(Cl)c1 (stereo unspecified)	11*	i	0	i	i	i
COc1ccc(C(CNC(=O)CCc2ccsc2)N(C)C)cc1 (stereo unspecified)	i	i	0.79	i	108*	i
COc1cc(CNCCc2ccc3c(c2)OCO3)ccc1O	i	i	0.87	i	i	i
COc1ccccc1CNC(=O)CCC(=O)N1C[C@H]2C[C@@H](C1)c1cccc(=O)n1C2	i	i	1	i	i	i
CN(C)C=C1C(=O)N(C2CCCCC2)C(=O)N(C2CCCCC2)C1=O	i	i	-0.88	i	95*	i
Clc1ccc(C[n+]2c(-c3ccccc3)cc(-c3ccccc3)cc2-c2ccccc2)cc1	i	i	-12.7*	i	i	-5.19*
O=C1NC(=O)N(c2ccccc2)C(=O)/C1=C/c1ccc(Sc2ccccc2)o1	i	i	0	i	i	i
O=[N+]([O-])c1ccc(N2CCNCC2)cc1Sc1ccccn1	i	i	0.28	i	i	i
COc1ccc(C)cc1NC1=NC(C)(C)CS1	i	-6*	-0.88	i	i	i
CC[C@@H](C(N)=O)N1CCCC1=O	i	i	1.32	i	i	i
COc1ccc(C2NCCc3[nH]cnc32)cc1 (stereo unspecified)	i	i	-0.05	i	175*	i
Cc1cc(-c2ccccc2)cc(-c2ccccc2)[n+]1CCc1ccccc1	i	i	-6.92*	i	i	i
